ChEMBL document CHEMBL1132243, “Structure-activity relationships of L-dioxolane uracil nucleosides as anti-Epstein Barr virus agents” (J Med Chem, 1999)

Tests used:
Human gammaherpesvirus 4 [1] = assay: (§1) Effective concentration of compound against Epstein Barr virus was determined; assay type: functional, organism-based
Procedure, shortened: (§2)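 Log-phase H1 cells seeded at 2 × 10^5 cells/well, exposed to a range of concentrations at 37 °C for 5 days. EBV DNA was measured by slot blot of freeze-thaw lysates in 10 mM Tris-HCl pH 7.5 with RNase A (50 μg/mL final, 55 °C, 2 h), probed with EBV EcoRI fragment, then reprobed with Alu. The EBV/Alu ratio was compared with untreated cells.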

[2] = Cytotoxicity on human P3HR1 derived H1 cells; assay type: functional; details: read-out: ID50 (the source's name)
Procedure, shortened: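 H1 cells seeded at 2 × 10^5 cells/well with various compound concentrations for 3 days, then counted. ID50 is the dose giving a 50% drop in cell number versus the untreated control. Medium was RPMI 1640 with 10% dialyzed FBS, 37 °C, 5% CO2.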

[3] = Selective Index from ID50 to that of EC90
[4] = Toxicity of compound was determined as decrease in mt-DNAcontent in human P3HR1 derived H1 cells; assay type: cell-based
Procedure, shortened: (§3)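 H1 cells (high-yield EBV producers derived from P3HR1), kept in log growth for 2 days, seeded at 2 × 10^5 cells/well with or without compound at various concentrations, 37 °C for 5 days. Lysed by freeze-thaw, RNase A treated, slot-blotted, then hybridized with a mitochondrial DNA probe after the Alu probe was stripped. mtDNA content compared with untreated cells.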

Human gammaherpesvirus 4 [5] = assay: as §1; assay type: functional; procedure, shortened: as §2
[6] = Compound was tested for cytotoxicity against mt-DNA; procedure, shortened: as §3
[7] = Selective Index (ID50/EC90)

For O=c1ccn([C@H]2CO[C@@H](CO)O2)c(=O)[nH]1, which EC50 (Human gammaherpesvirus 4 [1]; human gammaherpesvirus 4) is on record?
The EC50 was over 50 µM.

For O=c1[nH]c(=O)n(C2COC(CO)O2)cc1C(F)(F)F (stereo not given), which IC50 ([2]; Homo sapiens, H1) is on record?
The IC50 was over 100 µM.

And the EC50 (Human gammaherpesvirus 4 [1]; human gammaherpesvirus 4)?
Its EC50 is 4 µM.

For O=c1[nH]c(=O)n(C2COC(CO)O2)cc1I (stereo in doubt; 17) [listing 1 of 2 here], which Selectivity index [3] is on record?
Its Selectivity index is over 6250.

What does the source list for O=c1[nH]c(=O)n(C2COC(CO)O2)cc1I (stereo in doubt)?
IC50 [2]: 18 µM; EC50 (Human gammaherpesvirus 4 [1]): 7.6 µM

Which Selectivity index [3] does the source give for O=c1[nH]c(=O)n(C2COC(CO)O2)cc1Cl (stereo not given) here?
Its Selectivity index is over 72.

And the IC50 ([2]; Homo sapiens, H1)?
The IC50 was over 100 µM.

What about the Toxicity [4] of the same compound?
The Toxicity was over 50 µM.

What about the EC50 (Human gammaherpesvirus 4 [1]; human gammaherpesvirus 4) of the same compound?
Its EC50 is 0.6 µM.

And the EC90 (Human gammaherpesvirus 4 [5])?
Its EC90 is 1.37 µM.

With O=c1[nH]c(=O)n([C@H]2CO[C@@H](CO)O2)cc1F as the compound, how does the IC50 ([2]; Homo sapiens, H1) read?
The IC50 was over 100 µM.

And the Toxicity [4]?
The Toxicity was over 50 µM.

What about the EC50 (Human gammaherpesvirus 4 [1]; human gammaherpesvirus 4) of the same compound?
Its EC50 is 50 µM.

What does the source list for O=c1[nH]c(=O)n([C@H]2CO[C@@H](CO)O2)cc1Br?
IC50 ([2]; Homo sapiens, H1): > 1000 µM; Toxicity [6]: > 50 µM; EC50 (Human gammaherpesvirus 4 [1]; human gammaherpesvirus 4): 0.19 µM; EC90 (Human gammaherpesvirus 4 [5]): 0.48 µM; Selectivity index [7]: > 2080

With Nc1nc2c(ncn2COC(CO)CO)c(=O)[nH]1 [GANCICLOVIR] as the compound, how does the IC50 ([2]; Homo sapiens, H1) read?
Its IC50 is 75 µM.

What about the EC50 (Human gammaherpesvirus 4 [1]; human gammaherpesvirus 4) of the same compound?
Its EC50 is 5 µM.

Which results are given for O=c1[nH]c(=O)n(C2COC(CO)O2)cc1I (stereo in doubt; 17) [listing 2 of 2 here]?
IC50 [2]: > 1000 µM; Toxicity [4]: > 50 µM; EC50 (Human gammaherpesvirus 4 [1]): 0.033 µM; EC90 (Human gammaherpesvirus 4 [5]): 0.16 µM
